From ChEMBL document CHEMBL1123853, “A novel class of cardiotonics. Synthesis and pharmacological properties of [4-(substituted-amino)phenyl]pyridazinones and related derivatives” (1987)

Experiments:
Canis familiaris [1] = species: Canis familiaris; test: Positive inotropic in the isolated papillary muscle of the dog.; assay type: functional, Canis lupus familiaris
Procedure, shortened: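 Right ventricular anterior papillary muscle with septum, from mongrel dogs (7–12 kg, pentobarbital 30 mg/kg iv). It was perfused at about 100 mmHg via the septal artery with blood from a heparinized donor dog and paced at 120/min (1 ms pulses, about 1.5× threshold). Isometric tension was recorded. Saline solutions were injected intra-arterially, with amrinone as reference. ED15 (15% rise in developed tension) was taken from log dose-response curves. Results are mean ± SEM (n = 7) or mean ± range (n = 2).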

Canis familiaris [2] = test: Inotropic activity determined by evaluating the % change in contractile force (CF) of right ventricle at a dose of 100 ug/kg administered intravenously […]; assay type: functional, Canis lupus familiaris, Heart right ventricle
Procedure, shortened: (§1)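 Mongrel dogs of either sex, 7–15 kg, anesthetized with sodium pentobarbital (30 mg/kg iv), open-chest, intubated and ventilated on room air. Compounds given intravenously. A femoral artery catheter with pressure transducer recorded SBP and DBP. dP/dtmax, right ventricular contractile force, cardiac output and heart rate were also recorded, as % change at each iv dose.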

Canis familiaris [3] = test: Inotropic activity determined by evaluating the % change in Diastolic Blood Pressure (DBP) at a dose of 30 ug/kg administered intravenously […]; assay type: functional, Canis lupus familiaris; procedure, shortened: as §1
Canis familiaris [4] = test: Inotropic activity determined by evaluating the % change in Heart Rate (HR) at a dose of 100 ug/kg administered intravenously […]; assay type: functional, Canis lupus familiaris; procedure, shortened: as §1
Canis familiaris [5] = test: Inotropic activity determined by evaluating the % change in Heart Rate (HR) at a dose of 30 ug/kg administered intravenously […]; assay type: functional, Canis lupus familiaris; procedure, shortened: as §1
Canis familiaris [6] = test: Inotropic activity determined by evaluating the % change in Cardiac out put (CO)at a dose of 30 ug/kg administered intravenously […]; assay type: functional, Canis lupus familiaris; procedure, shortened: as §1
Canis familiaris [7] = test: Inotropic activity determined by evaluating the % change in Diastolic Blood Pressure (DBP) at a dose of 100 ug/kg administered intravenously […]; assay type: functional, Canis lupus familiaris; procedure, shortened: as §1
Canis familiaris [8] = species: Canis familiaris; test: Positive inotropic activity determined in the […](that produced 30% increase in dose- response curves [dP/dt(max)]); assay type: functional; details: Canis lupus familiaris
Procedure, shortened: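 In the anesthetized open-chest dog (mongrel, 7–15 kg, pentobarbital 30 mg/kg iv, ventilated on room air), compounds were given intravenously and LV dP/dtmax was recorded. The dose giving a 30% rise in dP/dtmax was read from the dose-response curves. Results are mean ± SEM (n = 3) or mean ± range (n = 2).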

Canis familiaris [9] = test: Inotropic activity determined by evaluating the % change in Systolic Blood Pressure (SBP) at a dose of 100 ug/kg administered intravenously […]; assay type: functional, Canis lupus familiaris, Muscle tissue; procedure, shortened: as §1
Canis familiaris [10] = test: Inotropic activity determined by evaluating the % change in contractile force (CF) of right ventricle at a dose of 30 ug/kg administered intravenously […]; assay type: functional, Canis lupus familiaris, Heart right ventricle; procedure, shortened: as §1
Canis familiaris [11] = test: Inotropic activity determined by evaluating the % change in Cardiac out put (CO)at a dose of 100 ug/kg administered intravenously […]; assay type: functional, Canis lupus familiaris; procedure, shortened: as §1
Canis familiaris [12] = test: Inotropic activity determined by evaluating the maximum rate of rise in left ventricular pressure at a dose of 100 ug/kg administered intravenously […]; assay type: functional, Canis lupus familiaris, Muscle tissue; procedure, shortened: as §1
Canis familiaris [13] = test: Inotropic activity determined by evaluating the maximum rate of rise in left ventricular pressure at a dose of 30 ug/kg administered intravenously […]; assay type: functional, Canis lupus familiaris, Muscle tissue; procedure, shortened: as §1
Canis familiaris [14] = test: Inotropic activity determined by evaluating the % change in Systolic Blood Pressure (SBP) at a dose of 30 ug/kg administered intravenously […]; assay type: functional, Canis lupus familiaris, Muscle tissue; procedure, shortened: as §1
Canis familiaris [15] = test: Inotropic activity determined by evaluating the % change in Heart Rate (HR) at a dose of 300 ug/kg administered intravenously […]; assay type: functional, Canis lupus familiaris, Muscle tissue; procedure, shortened: as §1
Canis familiaris [16] = test: Inotropic activity determined by evaluating the % change in Cardiac out put (CO)at a dose of 300 ug/kg administered intravenously […]; assay type: functional, Canis lupus familiaris; procedure, shortened: as §1
Canis familiaris [17] = test: Inotropic activity determined by evaluating the % change in Diastolic Blood Pressure (DBP) at a dose of 300 ug/kg administered intravenously […]; assay type: functional, Canis lupus familiaris; procedure, shortened: as §1
Canis familiaris [18] = test: Inotropic activity determined by evaluating the % change in contractile force (CF) of right ventricle at a dose of 300 ug/kg administered intravenously […]; assay type: functional, Canis lupus familiaris, Heart right ventricle; procedure, shortened: as §1
Canis familiaris [19] = test: Inotropic activity determined by evaluating the maximum rate of rise in left ventricular pressure at a dose of 300 ug/kg administered intravenously […]; assay type: functional, Canis lupus familiaris, Muscle tissue; procedure, shortened: as §1
Canis familiaris [20] = test: Inotropic activity determined by evaluating the % change in Systolic Blood Pressure (SBP) at a dose of 300 ug/kg administered intravenously […]; assay type: functional, Canis lupus familiaris, Muscle tissue; procedure, shortened: as §1

SMILES	ED15 (Canis familiaris [1]) [µg]	Change of CF (Canis familiaris [2]) [%]	Change of DBP (Canis familiaris [3]) [%]	Change of HR (Canis familiaris [4]) [%]	Change of HR (Canis familiaris [5]) [%]	Change of CO (Canis familiaris [6]) [%]	Change of DBP (Canis familiaris [7]) [%]	ED30 (Canis familiaris [8]) [mg/kg]	Change of SBP (Canis familiaris [9]) [%]	Change of CF (Canis familiaris [10]) [%]	Change of CO (Canis familiaris [11]) [%]	dP/dt (Canis familiaris [12]) [%]	dP/dt (Canis familiaris [13]) [%]	Change of SBP (Canis familiaris [14]) [%]	Change of HR (Canis familiaris [15]) [%]	Change of CO (Canis familiaris [16]) [%]	Change of DBP (Canis familiaris [17]) [%]	Change of CF (Canis familiaris [18]) [%]	dP/dt (Canis familiaris [19]) [%]	Change of SBP (Canis familiaris [20]) [%]
CC(Nc1ccc(C2=NNC(=O)CC2)cc1)c1ccncc1 (stereo unspecified)	33	–	–	–	–	–	–	–	–	–	–	–	–	–	–	–	–	–	–	–
CN(C)c1ccc(CNc2ccc(C3=NNC(=O)CC3)cc2)cc1	>300	–	–	–	–	–	–	–	–	–	–	–	–	–	–	–	–	–	–	–
O=C1CCC(c2ccc(NCc3ccncc3)cc2)=NN1	>300	–	–	–	–	–	–	–	–	–	–	–	–	–	–	–	–	–	–	–
O=C1CCC(c2ccc(NCc3cccnc3)cc2)=NN1	86	–	–	–	–	–	–	–	–	–	–	–	–	–	–	–	–	–	–	–
O=C1CCC(c2ccc(NCc3ccnc4ccccc34)cc2)=NN1	>300	–	–	–	–	–	–	–	–	–	–	–	–	–	–	–	–	–	–	–
CC1CC(c2ccc(Nc3ccncc3)cc2)=NNC1=O.Cl (stereo unspecified)	4.7	52.9	-9.8	17.3	4.6	10.3	-26.1	0.072	-14.6	22.5	23.3	43.8	24.2	-5.9	–	–	–	–	–	–
Cl.O=C1CCC(c2ccc(Nc3ccnc4ccccc34)cc2)=NN1	>300	–	–	–	–	–	–	–	–	–	–	–	–	–	–	–	–	–	–	–
CCC1CC(=O)NN=C1c1ccc(Nc2ccncc2)cc1.Cl (stereo unspecified)	23	23.7	–	12	–	–	-15.1	0.256	-8.8	–	15.2	20.4	–	–	22.5	19.2	-18.3	35.7	34.8	-11.1
CC1CC(=O)NN=C1c1ccc(N(C)c2ccncc2)cc1.Cl (stereo unspecified)	18.5	41.2	-3.2	22.8	2.6	8.9	-13.9	> 0.1	-5.5	13	13.3	27.5	11	-0.6	–	–	–	–	–	–
CN(c1ccc(C2=NNC(=O)CC2)cc1)c1ccccn1.Cl	5.6	37.7	-9.6	9.5	4.5	13.2	-17.8	> 0.1	-10.5	16.5	18.7	32.5	14.3	-6.3	–	–	–	–	–	–
Cl.O=C1CCC(c2ccc(Nc3ccccn3)cc2)=NN1	17.5	40.5	-15.6	16.7	6.7	13.9	-25.5	0.106	-27.2	22	22.1	37.8	16.1	-13.7	–	–	–	–	–	–
Cl.O=C1CCC(c2ccc(Nc3ncccn3)cc2)=NN1	165	–	–	–	–	–	–	–	–	–	–	–	–	–	–	–	–	–	–	–
CN(c1ccncc1)c1ccc(C2=NNC(=O)CC2)cc1.Cl	38	11	–	1.4	–	–	-4	> 0.3	-2.1	–	5.9	13.6	–	–	2.7	8.7	-10.3	20	17.8	-5.8
